Measurements: ChEMBL document CHEMBL1142435, “Two-step synthesis of achiral dispiro-1,2,4,5-tetraoxanes with outstanding antimalarial activity, low toxicity, and high-stability profiles” (J Med Chem, 2008)

Experiments:
Plasmodium falciparum [1] = test: Antimalarial activity against Plasmodium falciparum PH3; assay type: functional, organism-based
Plasmodium falciparum [2] = test: Antimalarial activity against Plasmodium falciparum TM4; assay type: functional, organism-based
Plasmodium falciparum [3] = test: Antimalarial activity against Plasmodium falciparum K1; assay type: functional, organism-based
Plasmodium falciparum [4] = test: Antimalarial activity against Plasmodium falciparum V1/S; assay type: functional, organism-based; settings: V1S
Plasmodium falciparum [5] = test: Antimalarial activity against Plasmodium falciparum DD2; assay type: functional, organism-based
Plasmodium falciparum [6] = test: Antimalarial activity against Plasmodium falciparum GC03; assay type: functional, organism-based
Plasmodium falciparum [7] = test: Antimalarial activity against Plasmodium falciparum HB3; assay type: functional, organism-based
Plasmodium falciparum [8] = test: Antimalarial activity against Plasmodium falciparum 3D7; assay type: functional, organism-based
[9] = Chemical stability assessed as endoperoxide recovery after 48 hrs by iron degradation study; assay type: physicochemical; settings: read-out: Stability
Summary of the method: (§1)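 Endoperoxide (1.0 equiv FeBr₂) was held in THF for 4, 8, 24 or 48 h. The residue was purified by flash column chromatography, and the percent recovery of starting endoperoxide was calculated.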

[10] = Chemical stability assessed as endoperoxide recovery after 4 hrs by iron degradation study; assay type: physicochemical; settings: read-out: Stability; summary of the method: as §1
[11] = Chemical stability assessed as endoperoxide recovery after 8 hrs by iron degradation study; assay type: physicochemical; settings: read-out: Stability; summary of the method: as §1
[12] = Chemical stability assessed as endoperoxide recovery after 24 hrs by iron degradation study; assay type: physicochemical; settings: read-out: Stability; summary of the method: as §1
[13] = Cytotoxicity against african green monkey Vero cells by resazurin reduction assay; assay type: cell-based; settings: chlorocebus sabaeus, read-out: TC50 (the source's name)
Summary of the method: (§2)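 Cytotoxicity was read by resazurin reduction. A single full dose-response curve was built from 10 independent drug concentrations to give TOX₅₀.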

Salmonella typhimurium [14] = test: Genotoxicity against Salmonella Typhimurium NM2009 assessed as induction of umu operon expression; assay type: toxicity, organism-based; settings: salmonella enterica subsp. enterica serovar typhimurium
[15] = Therapeutic index, ratio of TOX50 for human MRC5 cells to IC50 Plasmodium falciparum 3D7; assay type: cell-based
Summary of the method: (§3)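 TOX₅₀ came from resazurin reduction, with single full dose-response curves over 10 independent concentrations. The index is TOX₅₀ divided by the IC₅₀ against the P. falciparum 3D7 isolate.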

[16] = Therapeutic index, ratio of TOX50 for rat H9c(2-1) cells to IC50 Plasmodium falciparum 3D7; summary of the method: as §3
[17] = Cytotoxicity against rat H9c(2-1) cells by resazurin reduction assay; assay type: cell-based; settings: read-out: TC50 (the source's name); summary of the method: as §2
[18] = Cytotoxicity against human MRC5 cells by resazurin reduction assay; assay type: cell-based; settings: read-out: TC50 (the source's name); summary of the method: as §2
Salmonella typhimurium [19] = test: Genotoxicity against Salmonella Typhimurium TA 1535/pSK1002 assessed as induction of umu operon expression in presence of rat liver S9 fraction; assay type: toxicity, organism-based; settings: salmonella enterica subsp. enterica serovar typhimurium
Summary of the method: (§4)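 SOS/umu assay with rat liver S9-mix for metabolic activation. Tester strains carry plasmid pSK1002 with a umuC-lacZ fusion, and induced β-galactosidase activity is the read-out. Positive controls checked strain response. The highest concentration tested was 50 µM.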

[20] = Cytotoxicity against human […] cells by resazurin reduction assay; assay type: cell-based; settings: read-out: TC50 (the source's name); summary of the method: as §2
Salmonella typhimurium [21] = test: Genotoxicity against Salmonella Typhimurium NM2009 assessed as induction of umu operon expression in presence of rat liver S9 fraction; assay type: toxicity, organism-based; settings: salmonella enterica subsp. enterica serovar typhimurium; summary of the method: as §4
[22] = Cytotoxicity against rat L6 cells by resazurin reduction assay; assay type: cell-based; settings: read-out: TC50 (the source's name); summary of the method: as §2
[23] = Therapeutic index, ratio of TOX50 for human […] cells to IC50 Plasmodium falciparum 3D7; assay type: cell-based; summary of the method: as §3
[24] = Chemical stability in phosphate buffer assessed as tetraoxane recovery at pH 7.4 after 16 hrs; assay type: physicochemical; settings: read-out: Stability
Salmonella typhimurium [25] = test: Genotoxicity against Salmonella Typhimurium TA 1535/pSK1002 assessed as induction of umu operon expression; assay type: toxicity, organism-based; settings: salmonella enterica subsp. enterica serovar typhimurium
[26] = Therapeutic index, ratio of TOX50 for rat L6 cells to IC50 Plasmodium falciparum 3D7; assay type: cell-based; summary of the method: as §3
[27] = Therapeutic index, ratio of TOX50 for african green monkey (Cercopithecus aethiops) Vero cells to IC50 Plasmodium falciparum 3D7; assay type: cell-based; summary of the method: as §3
[28] = Chemical stability in water assessed as tetraoxane recovery after 7 days; assay type: physicochemical; settings: read-out: Stability
[29] = Chemical stability in dichloromethane assessed as tetraoxane recovery after 7 days; assay type: physicochemical; settings: read-out: Stability
[30] = Chemical stability in dichloromethane in presence of formic acid assessed as tetraoxane recovery after 7 days; assay type: physicochemical; settings: dichloromethane with formic acid; read-out: Stability
Plasmodium falciparum [31] = test: Antimalarial activity against Plasmodium falciparum
Plasmodium berghei = test: Antimalarial activity against Plasmodium berghei ANKA infected mice (Mus musculus) by peroral dose; assay type: functional; settings: po

CCN(CC)Cc1cc(Nc2ccnc3cc(Cl)ccc23)ccc1O
IC50 (Plasmodium falciparum [1]): 4.7 nM | IC50 (Plasmodium falciparum [2]): 6.4 nM | IC50 (Plasmodium falciparum [3]): 10.2 nM | IC50 (Plasmodium falciparum [4]): 7.7 nM | IC50 (Plasmodium falciparum [5]): 6.1 nM | IC50 (Plasmodium falciparum [6]): 4.5 nM | IC50 (Plasmodium falciparum [7]): 5.9 nM

O=S(=O)(c1ccc(Cl)cc1)N1CCC2(CC1)OOC1(OO2)C2CC3CC(C2)CC1C3
IC50 (Plasmodium falciparum [8]): 22.7 nM

CS(=O)(=O)N1CCC2(CC1)OOC1(CCCCCCCCCCC1)OO2
IC50 (Plasmodium falciparum [8]): 27.8 nM

O=S(=O)(c1ccc(C(F)(F)F)cc1)N1CCC2(CC1)OOC1(OO2)C2CC3CC(C2)CC1C3
IC50 (Plasmodium falciparum [8]): 20.7 nM

O=C(N1CCOCC1)N1CCC2(CC1)OOC1(OO2)C2CC3CC(C2)CC1C3
IC50 (Plasmodium falciparum [8]): 4.7 nM

O=S(=O)(CC(F)(F)F)N1CCC2(CC1)OOC1(OO2)C2CC3CC(C2)CC1C3
IC50 (Plasmodium falciparum [8]): 14.3 nM

O=C(CCc1ccc(S(=O)(=O)N2CCC3(CC2)OOC2(OO3)C3CC4CC(C3)CC2C4)cc1)NCCCCNc1ccc([N+](=O)[O-])c2nonc12
IC50 (Plasmodium falciparum [8]): 16 nM

O=S(=O)(c1ccccc1)N1CCC2(CC1)COC1(OO2)C2CC3CC(C2)CC1C3 (centres undefined)
remaining at 48 h [9]: 43.2% | remaining at 4 h [10]: 96.8% | remaining at 8 h [11]: 84.9% | remaining at 24 h [12]: 56.7%

CC(C)S(=O)(=O)N1CCC2(CC1)OOC1(OO2)C2CC3CC(C2)CC1C3
IC50 (Plasmodium falciparum [8]): 5.87 nM

CCS(=O)(=O)N1CCC2(CC1)OOC1(OO2)C2CC3CC(C2)CC1C3
CC50 [13]: > 50000 nM | IC50 (Plasmodium falciparum [8]): 5.55 nM | Activity (Salmonella typhimurium [14]): 1.07 | TI [15]: > 9090 | TI [16]: > 9090 | CC50 [17]: > 50000 nM | CC50 [18]: > 50000 nM | Activity (Salmonella typhimurium [19]): 0.98 | CC50 [20]: > 50000 nM | Activity (Salmonella typhimurium [21]): 0.95 | IC50 (Plasmodium falciparum [1]): 1.9 nM | CC50 [22]: 31000 nM | IC50 (Plasmodium falciparum [2]): 2.4 nM | TI [23]: > 9090 | remaining at 16 h [24]: 93.2% | Activity (Salmonella typhimurium [25]): 1.03 | TI [26]: 5640 | IC50 (Plasmodium falciparum [3]): 3 nM | IC50 (Plasmodium falciparum [4]): 2.7 nM | IC50 (Plasmodium falciparum [5]): 3 nM | TI [27]: > 9090 | remaining at 168 h [28]: 97.8% | remaining at 168 h [29]: 96.2% | IC50 (Plasmodium falciparum [6]): 3 nM | IC50 (Plasmodium falciparum [7]): 3.8 nM | remaining at 168 h [30]: 92.3%

CS(=O)(=O)N1CCC2(CC1)OOC1(OO2)C2CC3CC(C2)CC1C3
IC50 (Plasmodium falciparum [8]): 10.2 nM

O=S(=O)(c1ccccc1)N1CCC2(CC1)OOC1(CCCCCCCCCCC1)OO2
IC50 (Plasmodium falciparum [8]): 131 nM

CCS(=O)(=O)N1C2CCC1CC1(C2)OOC2(OO1)C1CC3CC(C1)CC2C3 (centres undefined)
IC50 (Plasmodium falciparum [8]): 60.6 nM

O=S(=O)(c1ccccc1)N1CCC2(CC1)OCC1(OO2)C2CC3CC(C2)CC1C3 (centres undefined)
IC50 (Plasmodium falciparum [8]): > 1000 nM

O=S(=O)(C1CC1)N1CCC2(CC1)OOC1(OO2)C2CC3CC(C2)CC1C3
CC50 [13]: > 50000 nM | IC50 (Plasmodium falciparum [8]): 3.52 nM | Activity (Salmonella typhimurium [14]): 1.09 | TI [15]: > 14300 | TI [16]: > 14300 | CC50 [17]: > 50000 nM | CC50 [18]: > 50000 nM | Activity (Salmonella typhimurium [19]): 0.99 | CC50 [20]: > 50000 nM | Activity (Salmonella typhimurium [21]): 1.07 | CC50 [22]: > 50000 nM | TI [23]: > 14300 | Activity (Salmonella typhimurium [25]): 1.05 | TI [26]: > 14300 | TI [27]: > 14300

O=S(=O)(c1ccccc1)N1CCC2(CC1)OOC1(O2)C2CC3CC(C2)CC1C3 (centres undefined)
IC50 (Plasmodium falciparum [8]): 4.98 nM | remaining at 48 h [9]: 0% | remaining at 4 h [10]: 11% | remaining at 8 h [11]: 9% | remaining at 24 h [12]: 2.6%

O=S(=O)(c1ccc(F)cc1)N1CCC2(CC1)OOC1(OO2)C2CC3CC(C2)CC1C3
IC50 (Plasmodium falciparum [8]): 16.7 nM

O=S(=O)(c1ccccc1)N1CCC2(CC1)OOC1(OO2)C2CC3CC(C2)CC1C3
IC50 (Plasmodium falciparum [8]): 5.46 nM | remaining at 48 h [9]: 69% | remaining at 4 h [10]: 88.7% | remaining at 8 h [11]: 80.5% | remaining at 24 h [12]: 72%

O=C(CC1CCC2(CC1)OOC1(OO2)C2CC3CC(C2)CC1C3)N1CCOCC1 (centres undefined)
Activity (Salmonella typhimurium [14]): 1.22 | Activity (Salmonella typhimurium [19]): 0.98 | Activity (Salmonella typhimurium [21]): 1.02 | IC50 (Plasmodium falciparum [31]): 5.2 nM | Activity (Salmonella typhimurium [25]): 1.04

CC(C)S(=O)(=O)N1CCC2(CC1)OOC1(CCCCCCCCCCC1)OO2
IC50 (Plasmodium falciparum [8]): 86.4 nM

CCS(=O)(=O)N1CCC2(CC1)OOC1(CCCCCCCCCCC1)OO2
IC50 (Plasmodium falciparum [8]): 29.1 nM

C[C@H]1[C@H](OC(=O)CCC(=O)O)O[C@@H]2OC3(C)CC[C@H]4[C@H](C)CC[C@@H]1[C@@]24OO3 (single isomer, unassigned) [SODIUM ARESUNATE]
IC50 (Plasmodium falciparum [8]): 0.6 nM | IC50 (Plasmodium falciparum [3]): 0.7 nM

Nc1ccc2cc3ccccc3cc2c1 [2-AMINOANTHRACENE]
Activity (Salmonella typhimurium [14]): 1.08 | Activity (Salmonella typhimurium [19]): 7.34 | Activity (Salmonella typhimurium [21]): 6.09 | Activity (Salmonella typhimurium [25]): 1.1

C[C@@H]1CC[C@H]2[C@@H](C)C(=O)O[C@@H]3O[C@@]4(C)CC[C@@H]1[C@]32OO4 [ARTEMISININ]
ED50 (Plasmodium berghei): 8.42 mg/kg | IC50 (Plasmodium falciparum [8]): 9.2 nM
